Laboratory results from article PMC6331719 (The EMBO Journal, 2018).
Square brackets hold non-standard residues; d marks the D form. Ends that are not written are not given here. Peptide text beside a SMILES is read from it. * marks the point of attachment. DON = [N-]=[N+]=CC(=O)CC[C@H](N)C(=O)O; Cbz = O=C(OCc1ccccc1)*

Assays:
TG2 and CFTR = test: Co-immunoprecipitation of TG2 and CFTR, Caco-2 cells; assay type: cell-based, human; details: Caco-2, pre-treatment
[1] = system: recombinant human NBD1 (rhNBD1); test: Surface plasmon resonance, rhNBD1; assay type: binding; details: CM5 chip, 20°C, HEPES pH 7.4, 2 mM ATP, 5 mM MgCl2; at least three independent experiments
How it was run: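 NBD1 was recombinant human residues 389–678, immobilised by amine coupling to 2000 RU; a blank flow cell served as reference. Running buffer also contained 150 mM NaCl, 0.05% Tween-20 and 1 mM DTT, at a flow of 20 μl/min. Each run used three start-up buffer injections, a zero control, then a concentration series of peptide analyte.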

CFTR (Caco‐2 cells) = test: Ussing chamber, CFTR-dependent Cl- secretion in Caco-2 cells; assay type: cell-based, human; details: for Effect on forskolin-inducible chloride current: Caco-2 or T84, 3 h, peptides 20 μg/ml, PT gliadin 500 μg/ml
How it was run: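 Caco-2 or T84 monolayers grown on 0.4-μm Transwells to 800–1,200 Ω cm2, then mounted in Ussing chambers. Ringer both sides, 37°C, gassed with 95% O2/5% CO2. Cells pretreated 3 h with peptides (20 μg/ml) or PT gliadin (500 μg/ml), or given bath peptides (100 μM, 3–5 min) after 100 μM amiloride. VX-770 10 μM for 5 min. Forskolin 20 μM; peak CFTRinh172-sensitive Isc.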

CFTR = test: Co-immunoprecipitation of CFTR with biotinylated peptide, Caco-2 cells; assay type: binding, human; details: Caco-2, biotinylated peptide, 1 h
TG2 = TG2 activity and TG2-catalysed crosslinking in Caco-2 cells; assay type: cell-based, human; details: Caco-2, Z-DON or TG2 siRNA
NBD1 = NBD1 (Homo sapiens, UniProt P13569, F429S/F494N/Q637R); test: NBD1 ATPase activity; assay type: biochemical
NBD1, sequence (P13569 389-678 F429S/F494N/Q637R): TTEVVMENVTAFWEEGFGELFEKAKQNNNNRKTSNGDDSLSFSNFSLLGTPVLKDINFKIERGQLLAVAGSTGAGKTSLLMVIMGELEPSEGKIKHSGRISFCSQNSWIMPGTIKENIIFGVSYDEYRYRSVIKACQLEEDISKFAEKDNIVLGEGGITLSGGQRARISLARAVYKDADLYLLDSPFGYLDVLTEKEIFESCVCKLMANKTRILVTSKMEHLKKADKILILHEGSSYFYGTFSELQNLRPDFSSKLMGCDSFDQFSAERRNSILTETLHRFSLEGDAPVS

Caco‐2 and T84 cells = test: Cell viability of Caco-2 / T84 cells; assay type: cell-based, human; details: 3 h
[2] = system: CFTR (Caco-2 and T84 cells); test: Iodide efflux by SPQ in intestinal epithelial cells; assay type: cell-based, human; details: forskolin stimulation, 20 μg/ml 3 h, n = 3
TG2 and NBD1 = test: Blue native PAGE, peptide with TG2 and rhNBD1; assay type: binding, human; details: Ca2+-activated TG2, biotinylated peptide
How it was run: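 Recombinant proteins and the indicated peptides were pre-incubated together at 4°C for 30 min in buffer. Samples were then run under native conditions to preserve peptide/protein complexes.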

enterocytes / T cells = details: ref Maiuri et al, 2003; Meresse et al, 2009; Barone et al, 2014; cited from earlier work
celiac PBMC = test: Caco-2 / celiac PBMC bidimensional co-culture, cytokine release; assay type: cell-based, human; details: lower compartment, celiac vs control PBMC
[3] = target: wild‐type human NBD1[389–673], without any solubilizing mutations (human, UniProt P13569-1 389-673); test: native gel or EMSA
wild‐type human NBD1[389–673], without any solubilizing mutations, sequence (P13569 389-673, change not shown): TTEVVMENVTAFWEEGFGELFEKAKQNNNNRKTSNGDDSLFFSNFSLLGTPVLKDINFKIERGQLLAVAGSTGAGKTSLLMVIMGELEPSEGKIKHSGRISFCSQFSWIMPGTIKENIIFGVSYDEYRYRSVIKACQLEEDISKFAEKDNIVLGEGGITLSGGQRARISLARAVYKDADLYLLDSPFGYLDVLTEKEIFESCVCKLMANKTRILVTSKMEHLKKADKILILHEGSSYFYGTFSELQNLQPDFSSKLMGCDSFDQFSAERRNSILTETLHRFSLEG

In the case of `CC(=O)OCOC(=O)CN(CC(=O)OCOC(C)=O)c1ccccc1OCCOc1ccccc1N(CC(=O)OCOC(C)=O)CC(=O)OCOC(C)=O` [BAPTA‐AM], the “Prevention of P31–43-induced TG2–CFTR interaction” value (TG2 and CFTR) is reported as “prevented”.

For LGQAAPFPPAAPY [4QA], the “SPR binding to rhNBD1” value [1] was “strongly reduced as compared to unmutated P31–43”, the “Inhibition of CFTR function by modified peptide” value (CFTR (Caco‐2 cells); Caco-2, 1 h) was “largely unable to inhibit CFTR function” and the “Co-immunoprecipitation with CFTR” value (CFTR) was “marginal interaction with CFTR protein”.

For “LQLQPFPQPQLPY PQPQLPYPQPQLPYPQPQPF [P33‐mer]”, the “Effect on forskolin-inducible chloride current” value (CFTR (Caco‐2 cells)) was “but not P57–68, P33‐mer or PGAV”.

For `COC(=O)[C@H](CC(C)C)NC(=O)[C@@H]1CCCN1C(=O)[C@@H](NC(=O)[C@H](CCC(=O)C=[N+]=[N-])NC(=O)OCc1ccccc1)C(C)C` [Z‐DON] (Cbz-[DON]VPL-OMe), the “Inhibition of P31–43-induced glutamine-lysine bonds in CFTR immunoprecipitates” value (TG2) was “undetectable” and the “Prevention of P31–43-induced TG2–CFTR interaction” value (TG2 and CFTR) was “prevented”.

For “LGQQQPFPPQQPY-NH2 [P31–43, LGQQQPFPPQQPY]”, the IC50 (NBD1) was 55.1 µM and the “Effect on cell viability” value (Caco‐2 and T84 cells) was “did not affect cell viability”.

With GAVAAVGVVAGA [PGAV] the “Effect on forskolin-inducible chloride current” value (CFTR (Caco‐2 cells)) was “but not P57–68, P33‐mer or PGAV” and the “Effect on rate of iodide efflux” value [2] was “not by P57–68 or PGAV”.

In the case of QLQPFPQPQLPY [P57–68], the “SPR binding to rhNBD1” value [1] is reported as “failed to induce any signal”, the “Effect on forskolin-inducible chloride current” value (CFTR (Caco‐2 cells)) is reported as “but not P57–68, P33‐mer or PGAV” and the “Effect on rate of iodide efflux” value [2] is reported as “not by P57–68 or PGAV”. The “Binding to TG2 and complex formation with NBD1” value (TG2 and NBD1) was “but not P57–68”, the “Enterocyte stress / T cell activation” value (enterocytes / T cells) was “activating T cells in the absence of any toxic effect on epithelial cells” and the “IFN-γ production” value (celiac PBMC) was “but not the P57–68 or P31–43 alone”.

B1: biotinylated P31–43 (peptide)
peptide: LGQQQPFPPQQPY
modifications: also: biotin tag, position not given here
B1: binds [3].
